In ChEMBL document CHEMBL1147232, “An anxiolytic-like effect of Ginkgo biloba extract and its constituent, ginkgolide-A, in mice” (J Nat Prod, 2003):

What was measured:
Mus musculus [1] = assay: Anxiolytic-like activity in ddY mouse assessed as ambulatory activity at 1 mg/kg, po for 7 days measured 24 hrs after final drug administration assessed per 5 mins by tilting type ambulometer test; type: functional
How it was run: (§1)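 Male ddY mice (7 weeks, 33-36 g) dosed orally once daily (0.1 mL/10 g) for the stated number of days. Plus-maze 24 h after final dose, then ambulatory activity counted for 5 min on a tilting ambulometer immediately after. Animals used once; N per group as tabulated; mean ± SEM; ANOVA with Student-Newman-Keuls.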

Mus musculus [2] = assay: Anxiolytic-like activity in ddY mouse assessed as time spent in open-sided arms at 1 mg/kg, po for 7 days measured 24 hrs after final drug administration by elevated plus-maze test; type: functional
How it was run: (§2)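 Elevated plus-maze with two walled arms (6 × 30 × 10 cm); time (s) in the open-sided arms recorded 24 h after the last of daily oral doses given for the stated number of days. Male ddY mice, 7 weeks, drug-naive, used once. Mean ± SEM; ANOVA with Student-Newman-Keuls.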

Mus musculus [3] = assay: Anxiolytic-like activity in ddY mouse assessed as number of shocks per hour at 10 mg/kg, po by discrete shuttle avoidance test; type: functional
How it was run: (§3)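 Male ddY mice (7 weeks, 33-36 g), pretrained and reused, showing stable baselines (150-250 shuttles/h, fewer than 10 shocks per session). Single oral dose immediately before a 60-min discrete shuttle avoidance session of 120 trials. Shuttles were full crossings of the chamber. Drug tests ran 3-4 days apart. Vehicle controls; n=10 per group; mean ± SEM; one- or two-way ANOVA with Student-Newman-Keuls.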

Mus musculus [4] = assay: Anxiolytic-like activity in ddY mouse assessed as number of shuttle per hour at 10 mg/kg, po by discrete shuttle avoidance test; type: functional; how it was run: as §3
Mus musculus [5] = assay: Anxiolytic-like activity in ddY mouse assessed as time spent in open-sided arms at 1 mg/kg, po for 4 days measured 24 hrs after final drug administration by elevated plus-maze test; type: functional
Mus musculus [6] = assay: Anxiolytic-like activity in ddY mouse assessed as number of shuttle per hour at 5 mg/kg, po administered 30 mins before test by discrete shuttle avoidance test; type: functional
How it was run: (§4)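 Well-trained male ddY mice with stable baselines (150-250 shuttles/h, under 10 shocks) had 60-min discrete shuttle avoidance sessions of 120 trials, dosed orally 30 min before. Shuttles and shocks per hour counted. Drug tests at 3-4 day intervals, mice reused; 10 mice per group; mean ± SEM; one-way ANOVA with Student-Newman-Keuls.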

Mus musculus [7] = assay: Anxiolytic-like activity in ddY mouse assessed as ambulatory activity at 2 mg/kg, po for 1 day measured after 1 hr assessed per 5 mins by tilting type ambulometer test; type: functional
How it was run: (§5)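 Ambulatory activity counted for 5 min on a tilting ambulometer immediately after the maze. 10 mice per group; mean ± SEM; one-way ANOVA with Student-Newman-Keuls.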

Mus musculus [8] = assay: Anxiolytic-like activity in ddY mouse assessed as number of shuttle per hour at 1 mg/kg, po administered 30 mins before test by discrete shuttle avoidance test; type: functional; how it was run: as §4
Mus musculus [9] = assay: Anxiolytic-like activity in ddY mouse assessed as ambulatory activity at 1 mg/kg, po for 5 days measured 24 hrs after final drug administration assessed per 5 mins by tilting type ambulometer test; type: functional; how it was run: as §1
Mus musculus [10] = assay: Anxiolytic-like activity in ddY mouse assessed as time spent in open-sided arms at 2 mg/kg, po for 1 day measured after 1 hr by elevated plus-maze test; type: functional
How it was run: (§6)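 Elevated plus-maze with two walled arms (6 × 30 × 10 cm) and an 8 × 8 cm central platform; read-out is time (s) in the open-sided arms. 10 mice per group, each used once; mean ± SEM; one-way ANOVA with Student-Newman-Keuls.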

Mus musculus [11] = assay: Toxicity in ddY mouse assessed as induction of muscle relaxation at 1 mg/kg, po after 1 to 3 hrs; type: organism-based; parameters: dose 1 mg/kg, route oral; settings: in vivo
Mus musculus [12] = assay: Toxicity in ddY mouse at 1 to 2 mg/kg, po; type: organism-based; parameters: dose 1-2 mg/kg, route oral; settings: in vivo
Mus musculus [13] = assay: Anxiolytic-like activity in ddY mouse assessed as ambulatory activity at 1 mg/kg, po for 4 days measured 24 hrs after final drug administration assessed per 5 mins by tilting type ambulometer test; type: functional
Mus musculus [14] = assay: Toxicity in ddY mouse assessed as body weight gain after repeated administration; type: organism-based; settings: in vivo
Mus musculus [15] = assay: Anxiolytic-like activity in ddY mouse assessed as pentobarbital-induced sleep time at 20 mg/kg, po administered 30 mins before pentobarbital challenge; type: functional
How it was run: (§7)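 Oral dose to male ddY mice 30 min before pentobarbital-Na 50 mg/kg ip. Sleep time is the interval between loss and recovery of righting reflex (s). Separate drug-naive mice, used once; 10 per group; mean ± SEM; one-way ANOVA with Student-Newman-Keuls.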

Mus musculus [16] = assay: Anxiolytic-like activity in ddY mouse assessed as time spent in open-sided arms at 1 mg/kg, po for 1 day measured after 1 hr by elevated plus-maze test; type: functional; how it was run: as §6
Mus musculus [17] = assay: Anxiolytic-like activity in ddY mouse assessed as ambulatory activity at 2 mg/kg, po for 7 days measured 24 hrs after final drug administration assessed per 5 mins by tilting type ambulometer test; type: functional; how it was run: as §1
Mus musculus [18] = assay: Anxiolytic-like activity in ddY mouse assessed as ambulatory activity at 1 mg/kg, po for 2 days measured 24 hrs after final drug administration assessed per 5 mins by tilting type ambulometer test; type: functional; how it was run: as §1
Mus musculus [19] = assay: Anxiolytic-like activity in ddY mouse assessed as pentobarbital-induced sleep time at 1 mg/kg, po administered 30 mins before pentobarbital challenge; type: functional; how it was run: as §7
Mus musculus [20] = assay: Anxiolytic-like activity in ddY mouse assessed as time spent in open-sided arms at 1 mg/kg, po for 2 days measured 24 hrs after final drug administration by elevated plus-maze test; type: functional; how it was run: as §2
Mus musculus [21] = assay: Anxiolytic-like activity in ddY mouse assessed as pentobarbital-induced sleep time at 0.5 mg/kg, po administered 30 mins before pentobarbital challenge; type: functional; how it was run: as §7
Mus musculus [22] = assay: Toxicity in ddY mouse assessed as induction of ataxia at 1 mg/kg, po after 1 to 3 hrs; type: organism-based; parameters: dose 1 mg/kg, route oral; settings: in vivo
Mus musculus [23] = assay: Anxiolytic-like activity in ddY mouse assessed as pentobarbital-induced sleep time at 10 mg/kg, po administered 30 mins before pentobarbital challenge; type: functional; how it was run: as §7
Mus musculus [24] = assay: Anxiolytic-like activity in ddY mouse assessed as time spent in open-sided arms at 1 mg/kg, po for 3 days measured 24 hrs after final drug administration by elevated plus-maze test; type: functional; how it was run: as §2
Mus musculus [25] = assay: Toxicity in ddY mouse assessed as induction of sedation at 20 mg/kg, po after 1 to 3 hrs; type: organism-based; parameters: dose 20 mg/kg, route oral; settings: in vivo
Mus musculus [26] = assay: Anxiolytic-like activity in ddY mouse assessed as pentobarbital-induced sleep time at 5 mg/kg, po administered 30 mins before pentobarbital challenge; type: functional; how it was run: as §7
Mus musculus [27] = assay: Anxiolytic-like activity in ddY mouse assessed as number of shocks per hour at 1 mg/kg, po administered 30 mins before test by discrete shuttle avoidance test; type: functional; how it was run: as §4
Mus musculus [28] = assay: Anxiolytic-like activity in ddY mouse assessed as ambulatory activity at 1 mg/kg, po for 3 days measured 24 hrs after final drug administration assessed per 5 mins by tilting type ambulometer test; type: functional; how it was run: as §1
Mus musculus [29] = assay: Anxiolytic-like activity in ddY mouse assessed as time spent in open-sided arms at 1 mg/kg, po for 5 days measured 24 hrs after final drug administration by elevated plus-maze test; type: functional; how it was run: as §2
Mus musculus [30] = assay: Toxicity in ddY mouse assessed as induction of excitation at 20 mg/kg, po after 1 to 3 hrs; type: organism-based; parameters: dose 20 mg/kg, route oral; settings: in vivo
Mus musculus [31] = assay: Anxiolytic-like activity in ddY mouse assessed as ambulatory activity at 1 mg/kg, po for 1 day measured after 1 hr assessed per 5 mins by tilting type ambulometer test; type: functional; how it was run: as §5
[32] = Half life in rat; type: ADME, organism-based; settings: in vivo
Mus musculus [33] = assay: Anxiolytic-like activity in ddY mouse assessed as pentobarbital-induced sleep time at 2 mg/kg, po administered 30 mins before pentobarbital challenge; type: functional; how it was run: as §7
Mus musculus [34] = assay: Anxiolytic-like activity in ddY mouse assessed as time spent in open-sided arms at 2 mg/kg, po for 7 days measured 24 hrs after final drug administration by elevated plus-maze test; type: functional; how it was run: as §2
Mus musculus [35] = assay: Anxiolytic-like activity in ddY mouse assessed as number of shocks per hour at 5 mg/kg, po administered 30 mins before test by discrete shuttle avoidance test; type: functional; how it was run: as §4
Mus musculus [36] = assay: Anxiolytic-like activity in ddY mouse assessed as time spent in open-sided arms at 0.3 mg/kg, po for 7 days measured 24 hrs after final drug administration by elevated plus-maze test; type: functional
Mus musculus [37] = assay: Anxiolytic-like activity in ddY mouse assessed as ambulatory activity at 0.3 mg/kg, po for 7 days measured 24 hrs after final drug administration assessed per 5 mins by tilting type ambulometer test; type: functional

Compound: CN1C(=O)CN=C(c2ccccc2)c2cc(Cl)ccc21 [DIAZEPAM]
- Activity (Mus musculus [1]): 43.1
- Activity (Mus musculus [2]): 24.7 s

Compound: Cn1c(=O)c2c(ncn2C)n(C)c1=O [CAFFEINE]
- Activity (Mus musculus [3]): 3.4
- Activity (Mus musculus [4]): 428.9

Compound: C[C@@H]1C(=O)O[C@H]2C[C@@]34[C@H]5C[C@@H](C(C)(C)C)[C@]36[C@@H](OC(=O)[C@@H]6O)O[C@@]4(C(=O)O5)[C@]21O [GINKGOLIDE A]
- Activity (Mus musculus [5]): 17.8 s
- Activity (Mus musculus [6]): 162.9
- Activity (Mus musculus [7]): 35.4
- Activity (Mus musculus [8]): 182.8
- Activity (Mus musculus [9]): 40.1
- Activity (Mus musculus [10]): 5.9 s
- Activity (Mus musculus [11]): Non-toxic
- Activity (Mus musculus [12]): Non-toxic
- Activity (Mus musculus [13]): 40.1
- Activity (Mus musculus [14]): Non-toxic
- Activity (Mus musculus [15]): 3490 s
- Activity (Mus musculus [16]): 7.6 s
- Activity (Mus musculus [17]): 29.5
- Activity (Mus musculus [18]): 31.6
- Activity (Mus musculus [19]): 2830 s
- Activity (Mus musculus [20]): 10.5 s
- Activity (Mus musculus [21]): 3270 s
- Activity (Mus musculus [22]): Non-toxic
- Activity (Mus musculus [23]): 3690 s
- Activity (Mus musculus [24]): 12.7 s
- Activity (Mus musculus [25]): Non-toxic
- Activity (Mus musculus [26]): 3694 s
- Activity (Mus musculus [1]): 35.3
- Activity (Mus musculus [27]): 1.6
- Activity (Mus musculus [28]): 35.5
- Activity (Mus musculus [29]): 17.8 s
- Activity (Mus musculus [30]): Non-toxic
- Activity (Mus musculus [31]): 39.1
- half-life [32]: 1.5 h
- Activity (Mus musculus [33]): 3510 s
- Activity (Mus musculus [2]): 18.6 s
- Activity (Mus musculus [34]): 17.4 s
- Activity (Mus musculus [35]): 1.1

Compound: CCOC(=O)c1ncn2c1CN(C)C(=O)c1cc(F)ccc1-2 [FLUMAZENIL]
- Activity (Mus musculus [36]): 5.5 s
- Activity (Mus musculus [37]): 31.5
